{"source": "ChEMBL document CHEMBL4266027", "about": "“Cyanobufalins: Cardioactive Toxins from Cyanobacterial Blooms” (J Nat Prod, 2018)", "key": {"BT-474": {"system": "BT-474", "assay": "Cytotoxicity against human BT474 cells assessed as decrease in cell viability after 72 hrs by MTS assay", "assay_type": "functional, cell-based", "details": "BT-474, 72 h", "how_it_was_run": "(§1)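 Cell proliferation assay using the MTS reagent. Compounds were tested as a dilution series, and EC50 values were derived from the concentration–response data.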"}, "SK-OV-3": {"system": "SK-OV-3", "assay": "Cytotoxicity against human SKOV3 cells assessed as decrease in cell viability after 72 hrs by MTS assay", "assay_type": "functional, cell-based", "details": "SK-OV-3, 72 h", "how_it_was_run": "as §1"}, "PANC-1": {"system": "PANC-1", "assay": "Cytotoxicity against human PANC1 cells assessed as decrease in cell viability after 72 hrs by MTS assay", "assay_type": "functional, cell-based", "details": "PANC-1, 72 h", "how_it_was_run": "as §1"}, "HCT-116": {"system": "HCT-116", "assay": "Cytotoxicity against human HCT116 cells assessed as decrease in cell viability after 72 hrs by MTS assay", "assay_type": "functional, cell-based", "details": "HCT-116, 72 h", "how_it_was_run": "as §1"}, "HepG2": {"system": "HepG2", "assay": "Cytotoxicity against human HepG2 cells assessed as decrease in cell viability after 72 hrs by MTS assay", "assay_type": "functional, cell-based", "details": "HepG2, 72 h", "how_it_was_run": "as §1"}, "DU-145": {"system": "DU-145", "assay": "Cytotoxicity against human DU145 cells assessed as decrease in cell viability after 72 hrs by MTS assay", "assay_type": "functional, cell-based", "details": "DU-145, 72 h", "how_it_was_run": "as §1"}, "HT-1080": {"system": "HT-1080", "assay": "Cytotoxicity against human HT1080 cells assessed as decrease in cell viability after 72 hrs by MTS assay", "assay_type": "functional, cell-based", "details": "HT-1080, 72 h", "how_it_was_run": "as §1"}, "MES-SA": {"system": "MES-SA", "assay": "Cytotoxicity against human MESSA cells assessed as decrease in cell viability after 72 hrs by MTS assay", "assay_type": "functional, cell-based", "how_it_was_run": "as §1"}, "MES-SA/Dx5": {"system": "MES-SA/Dx5", "assay": "Cytotoxicity against human MES-SA/Dx5 cells assessed as decrease in cell viability after 72 hrs by MTS assay", "assay_type": "functional, cell-based", "details": "MES-SA/Dx5, 72 h", "how_it_was_run": "as §1"}, "786-0": {"system": "786-0", "assay": "Cytotoxicity against human 786-O cells assessed as decrease in cell viability after 72 hrs by MTS assay", "assay_type": "functional, cell-based", "details": "786-0, 72 h", "how_it_was_run": "as §1"}, "Daudi": {"system": "Daudi", "assay": "Cytotoxicity against human Daudi cells assessed as decrease in cell viability after 72 hrs by MTS assay", "assay_type": "functional, cell-based", "how_it_was_run": "as §1"}, "THP-1": {"system": "THP-1", "assay": "Cytotoxicity against human THP1 cells assessed as decrease in cell viability after 72 hrs by MTS assay", "assay_type": "functional, cell-based", "details": "THP-1, 72 h", "how_it_was_run": "as §1"}, "HeLa": {"system": "HeLa", "assay": "Cytotoxicity against human HeLa cells assessed as decrease in cell viability after 72 hrs by MTS assay", "assay_type": "functional, cell-based", "how_it_was_run": "as §1"}, "MCF7": {"system": "MCF7", "assay": "Cytotoxicity against human MCF7 cells assessed as decrease in cell viability after 72 hrs by MTS assay", "assay_type": "functional, cell-based", "details": "MCF7, 72 h", "how_it_was_run": "as §1"}, "BXPC-3": {"system": "BXPC-3", "assay": "Cytotoxicity against human BxPC3 cells assessed as decrease in cell viability after 72 hrs by MTS assay", "assay_type": "functional, cell-based", "details": "BXPC-3, 72 h", "how_it_was_run": "as §1"}, "LoVo": {"system": "LoVo", "assay": "Cytotoxicity against human LoVo cells assessed as decrease in cell viability after 72 hrs by MTS assay", "assay_type": "functional, cell-based", "how_it_was_run": "as §1"}, "[1]": {"assay": "Cytotoxicity against human LOX cells assessed as decrease in cell viability after 72 hrs by MTS assay", "assay_type": "functional, cell-based", "how_it_was_run": "as §1"}, "U-87 MG": {"system": "U-87 MG", "assay": "Cytotoxicity against human U87MG cells assessed as decrease in cell viability after 72 hrs by MTS assay", "assay_type": "functional, cell-based, U-87MG ATCC", "how_it_was_run": "as §1"}, "NCI-N87": {"system": "NCI-N87", "assay": "Cytotoxicity against human NCI-N87 cells assessed as decrease in cell viability after 72 hrs by MTS assay", "assay_type": "functional, cell-based", "details": "NCI-N87, 72 h", "how_it_was_run": "as §1"}, "A549": {"system": "A549", "assay": "Cytotoxicity against human A549 cells assessed as decrease in cell viability after 72 hrs by MTS assay", "assay_type": "functional, cell-based", "details": "A549, 72 h", "how_it_was_run": "as §1"}, "NCI-H1975": {"system": "NCI-H1975", "assay": "Cytotoxicity against human NCI-H1975 cells assessed as decrease in cell viability after 72 hrs by MTS assay", "assay_type": "functional, cell-based", "details": "NCI-H1975, 72 h", "how_it_was_run": "as §1"}, "MV4-11": {"system": "MV4-11", "assay": "Cytotoxicity against human MV411 cells assessed as decrease in cell viability after 72 hrs by MTS assay", "assay_type": "functional, cell-based", "details": "MV4-11, 72 h", "how_it_was_run": "as §1"}, "MDA-MB-468": {"system": "MDA-MB-468", "assay": "Cytotoxicity against human MDA-MB-468 cells assessed as decrease in cell viability after 72 hrs by MTS assay", "assay_type": "functional, cell-based", "details": "MDA-MB-468, 72 h", "how_it_was_run": "as §1"}, "HUVEC": {"system": "HUVEC", "assay": "Cytotoxicity against human HUVEC cells assessed as decrease in cell viability after 72 hrs by MTS assay", "assay_type": "cell-based", "how_it_was_run": "as §1"}, "MRC5": {"system": "MRC5", "assay": "Cytotoxicity against human MRC5 cells assessed as decrease in cell viability after 72 hrs by MTS assay", "assay_type": "cell-based", "details": "MRC5, 72 h", "how_it_was_run": "as §1"}, "H22": {"system": "H22", "assay": "Cytotoxicity against mouse H22 cells assessed as decrease in cell viability after 72 hrs by MTS assay", "assay_type": "functional, cell-based", "details": "H22, 72 h", "how_it_was_run": "as §1"}, "CCRF S-180": {"system": "CCRF S-180", "assay": "Cytotoxicity against mouse S180 cells assessed as decrease in cell viability after 72 hrs by MTS assay", "assay_type": "functional, cell-based", "details": "CCRF S-180, 72 h", "how_it_was_run": "as §1"}}, "data": [{"smiles": "CC1(C)[C@@H](OC(N)=O)C=C[C@]2(C=O)[C@H]3CC[C@]4(C)[C@@H](c5ccc(=O)oc5)[C@@H](Cl)C[C@]4(O)C3=CC[C@@H]12", "values": [{"measurement": "EC50", "setting": "BT-474", "result": 3.7, "unit": "nM"}, {"measurement": "EC50", "setting": "SK-OV-3", "result": 6, "unit": "nM"}, {"measurement": "EC50", "setting": "PANC-1", "result": 2.1, "unit": "nM"}, {"measurement": "EC50", "setting": "HCT-116", "result": 6, "unit": "nM"}, {"measurement": "EC50", "setting": "HepG2", "result": 5.8, "unit": "nM"}, {"measurement": "EC50", "setting": "DU-145", "result": 5.2, "unit": "nM"}, {"measurement": "EC50", "setting": "HT-1080", "result": 5.4, "unit": "nM"}, {"measurement": "EC50", "setting": "MES-SA", "result": 6.8, "unit": "nM"}, {"measurement": "EC50", "setting": "MES-SA/Dx5", "result": 5.8, "unit": "nM"}, {"measurement": "EC50", "setting": "786-0", "result": 2.3, "unit": "nM"}, {"measurement": "EC50", "setting": "Daudi", "result": 3.3, "unit": "nM"}, {"measurement": "EC50", "setting": "THP-1", "result": 4.3, "unit": "nM"}, {"measurement": "EC50", "setting": "HeLa", "result": 4.7, "unit": "nM"}, {"measurement": "EC50", "setting": "MCF7", "result": 15, "unit": "nM"}, {"measurement": "EC50", "setting": "BXPC-3", "result": 5.7, "unit": "nM"}, {"measurement": "EC50", "setting": "LoVo", "result": 5.6, "unit": "nM"}, {"measurement": "EC50", "setting": "[1]", "result": 3.7, "unit": "nM"}, {"measurement": "EC50", "setting": "U-87 MG", "result": 5.7, "unit": "nM"}, {"measurement": "EC50", "setting": "NCI-N87", "result": 5.8, "unit": "nM"}, {"measurement": "EC50", "setting": "A549", "result": 3.7, "unit": "nM"}, {"measurement": "EC50", "setting": "NCI-H1975", "result": 3.1, "unit": "nM"}, {"measurement": "EC50", "setting": "MV4-11", "result": 6.3, "unit": "nM"}, {"measurement": "EC50", "setting": "MDA-MB-468", "result": 7, "unit": "nM"}, {"measurement": "EC50", "setting": "HUVEC", "result": 9.7, "unit": "nM"}, {"measurement": "EC50", "setting": "MRC5", "result": 2.4, "unit": "nM"}, {"measurement": "EC50", "setting": "H22", "result": 4600, "unit": "nM"}, {"measurement": "EC50", "setting": "CCRF S-180", "result": "> 20000", "unit": "nM"}]}]}
